Measurements taken from ChEMBL document CHEMBL3745695, “Novel Hits in the Correction of ΔF508-Cystic Fibrosis Transmembrane Conductance Regulator (CFTR) Protein: Synthesis, Pharmacological, and ADME Evaluation of Tetrahydropyrido[4,3-d]pyrimidines for the Potential Treatment of Cystic Fibrosis” (J Med Chem, 2015).
Converted amounts (≈) assume the structure as drawn. The source made the active and inactive calls. The rule behind the calls is not given here.

Legend:
[1] = Efflux ratio of permeability from basolateral to apical over apical to basolateral side of MDCK cells at 10 uM incubated for 2 hrs by LC-MS analysis; assay type: ADME, cell-based, Canis lupus familiaris; conditions: dog
In short: (§1)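 MDCK monolayers on inserts seeded 5 days earlier, TEER >70 Ohm×cm². Compound 10 μM in HBSS-Hepes added to the donor side, in duplicate, each direction. 2 h at 37 °C with agitation, sampled at 0 and 120 min, LC-MS. Integrity checked with Lucifer Yellow. Papp calculated for each direction; efflux ratio is B→A over A→B.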

[2] = Apparent permeability from apical to basolateral side in MDCK cells at 10 uM incubated for 2 hrs by LC-MS analysis; assay type: ADME, cell-based, Canis lupus familiaris; conditions: dog; in short: as §1
[3] = Permeability of compound at 10 uM after 4 hrs by PAMPA; assay type: ADME
In short: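 PAMPA with porcine brain lipid (2% w/v in dodecane). Compound 10 μM in HBSS/Hepes pH 7.4 in the donor well, 4 h at 37 °C and 80% humidity, warfarin membrane-integrity control. Donor and acceptor concentrations by UPLC-MS-TOF; effective permeability Pe calculated.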

[4] = molecular target: T1, Cystic fibrosis transmembrane conductance regulator (Homo sapiens, UniProt P13569, F508DEL); test: (§2) Corrector activity at human CFTR F508 deletion mutant expressed in FRT cells incubated for 25 mins with forskolin by YFP-based fluorescence analysis relative to control; assay type: cell-based
T1 sequence (P13569 as listed by the source): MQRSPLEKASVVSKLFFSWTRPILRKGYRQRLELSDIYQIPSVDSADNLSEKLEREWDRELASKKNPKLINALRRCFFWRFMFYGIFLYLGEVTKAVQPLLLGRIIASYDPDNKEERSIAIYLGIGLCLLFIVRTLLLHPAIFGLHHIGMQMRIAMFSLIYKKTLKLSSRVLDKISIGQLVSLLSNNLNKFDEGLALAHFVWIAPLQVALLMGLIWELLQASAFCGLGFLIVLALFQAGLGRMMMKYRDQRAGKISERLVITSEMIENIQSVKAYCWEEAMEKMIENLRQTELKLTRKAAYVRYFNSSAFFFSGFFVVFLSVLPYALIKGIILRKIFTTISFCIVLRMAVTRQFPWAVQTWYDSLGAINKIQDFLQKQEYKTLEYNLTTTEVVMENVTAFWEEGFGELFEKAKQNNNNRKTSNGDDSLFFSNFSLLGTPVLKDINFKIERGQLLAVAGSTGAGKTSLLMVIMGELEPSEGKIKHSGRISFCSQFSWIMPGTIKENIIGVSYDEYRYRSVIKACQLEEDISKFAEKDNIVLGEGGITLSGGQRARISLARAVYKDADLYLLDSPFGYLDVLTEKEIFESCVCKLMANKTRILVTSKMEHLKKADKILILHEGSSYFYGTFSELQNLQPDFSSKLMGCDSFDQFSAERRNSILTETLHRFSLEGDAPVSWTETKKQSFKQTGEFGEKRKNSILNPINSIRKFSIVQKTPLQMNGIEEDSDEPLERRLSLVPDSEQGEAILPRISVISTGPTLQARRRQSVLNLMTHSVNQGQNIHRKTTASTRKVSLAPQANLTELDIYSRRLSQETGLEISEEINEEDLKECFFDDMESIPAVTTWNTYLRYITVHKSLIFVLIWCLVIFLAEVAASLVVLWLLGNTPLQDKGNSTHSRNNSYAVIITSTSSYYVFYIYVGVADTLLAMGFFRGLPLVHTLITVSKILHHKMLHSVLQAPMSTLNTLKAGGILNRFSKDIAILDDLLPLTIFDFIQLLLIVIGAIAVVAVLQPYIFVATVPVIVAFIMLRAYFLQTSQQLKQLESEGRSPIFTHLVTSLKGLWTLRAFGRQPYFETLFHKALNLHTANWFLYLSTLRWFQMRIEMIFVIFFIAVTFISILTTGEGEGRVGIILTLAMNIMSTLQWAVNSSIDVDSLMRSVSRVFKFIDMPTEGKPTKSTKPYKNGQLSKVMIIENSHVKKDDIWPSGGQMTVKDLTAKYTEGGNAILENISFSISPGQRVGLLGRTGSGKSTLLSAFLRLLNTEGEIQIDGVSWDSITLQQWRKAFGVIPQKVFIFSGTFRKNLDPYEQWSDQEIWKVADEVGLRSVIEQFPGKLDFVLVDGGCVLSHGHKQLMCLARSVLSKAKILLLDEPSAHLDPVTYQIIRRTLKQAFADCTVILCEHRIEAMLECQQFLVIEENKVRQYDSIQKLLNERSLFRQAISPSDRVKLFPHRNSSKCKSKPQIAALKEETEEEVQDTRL
In short: (§3)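 FRT cells co-expressing ΔF508-CFTR and YFP-H148Q/I152L, grown 18–24 h at 37 °C, then 18–24 h at 37 °C with test compound. Then 25 min in PBS with forskolin (20 μM) plus genistein (50 μM). Iodide injected (final 100 mM) with a 14-s read. Exponential fit of the final 11 s gave dF/dt. EC50/Emax from dose–response, normalized to DMSO (0%) and positive control (100%). Mean of 2–3 experiments.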

[5] = tested on: Cystic fibrosis transmembrane conductance regulator (Homo sapiens), P13569 [F508del]; test: as §2; assay type: cell-based; in short: as §3
Sequence of Cystic fibrosis transmembrane conductance regulator (Homo sapiens), P13569 [F508del] (P13569 as listed by the source): as above

CYP3A4 = CYP3A4 (Homo sapiens, UniProt P08684); test: Metabolic stability assessed as recombinant human CYP3A4-mediated drug degradation by measuring compound remaining incubated for 1 hr by MS analysis; assay type: ADME; conditions: read-out: Stability
Sequence of CYP3A4 (P08684 whole entry): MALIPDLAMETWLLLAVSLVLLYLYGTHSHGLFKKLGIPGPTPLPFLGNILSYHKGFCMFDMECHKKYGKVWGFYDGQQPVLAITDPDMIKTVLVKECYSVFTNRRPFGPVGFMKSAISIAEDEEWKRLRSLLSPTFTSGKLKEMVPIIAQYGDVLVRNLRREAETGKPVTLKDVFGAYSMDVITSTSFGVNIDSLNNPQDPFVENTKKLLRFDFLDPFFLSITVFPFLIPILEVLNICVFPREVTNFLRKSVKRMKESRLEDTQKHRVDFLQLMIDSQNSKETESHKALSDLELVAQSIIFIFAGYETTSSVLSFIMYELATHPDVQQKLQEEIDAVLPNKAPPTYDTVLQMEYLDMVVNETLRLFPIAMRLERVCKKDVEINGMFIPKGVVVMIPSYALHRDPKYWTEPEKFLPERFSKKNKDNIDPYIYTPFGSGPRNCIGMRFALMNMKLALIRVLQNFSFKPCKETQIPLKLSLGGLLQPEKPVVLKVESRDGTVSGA
In short: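 Recombinant hCYP3A4 at 20 pmol/mL, compound at 1 μM final with 0.25% organic solvent. 1 h at 37 °C with or without NADPH regenerating system, acetonitrile stop. Reported as % remaining by MS, NADPH sample versus the no-NADPH control.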

[6] = tested on: Cystic fibrosis transmembrane conductance regulator (Homo sapiens), P13569 [F508del]; test: (§4) Corrector activity at human CFTR F508 deletion mutant expressed in human A549 cells incubated for 25 mins by YFP-based fluorescence analysis; assay type: cell-based
In short: (§5)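 A549 cells stably co-expressing ΔF508-CFTR and YFP-H148Q/I152L, cultured in DMEM/F-12. Corrector treatment 18–24 h at 37 °C, then 25 min forskolin (20 μM) plus genistein (50 μM). Iodide injected (final 100 mM). Initial slope dF/dt taken from an exponential fit of the final 11 s. EC50/Emax from dose–response. Mean of 2–3 independent experiments.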

[7] = Solubility of the compound in 50 mM ammonium acetate buffer at 250 uM at pH 7.4 after 24 hrs by UPLC/UV/TOF-MS analysis; assay type: physicochemical; conditions: for solubility at 24 h, 250 µM: 50 mM ammonium acetate buffer, pH 7.4
In short: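 From 10 mM DMSO stock, 250 μM in 50 mM ammonium acetate pH 7.4 (2.5% DMSO final). Shaken 24 h at room temperature, filtered, diluted 1:2. UPLC/UV (254 nm) quantified against a 250 μM standard in acetonitrile/buffer.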

[8] = Stability in rat plasma assessed as compound remaining after 3 hrs by LC-MS/MS analysis; assay type: ADME, cell-free; conditions: read-out: Stability
In short: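 Compound at 10 μM in 100% fresh rat plasma at 37 °C, sampled to 3 h. Quenched with 3 volumes cold acetonitrile, centrifuged 3000 g for 15 min, supernatant diluted 1:10 in water, LC-MS/MS. Reported as % remaining.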

[9] = tested on: Cystic fibrosis transmembrane conductance regulator (Homo sapiens), P13569 [F508del]; test: Corrector activity at human CFTR F508 deletion mutant expressed in FRT cells at 10 uM incubated for 25 mins with forskolin by YFP-based fluorescence analysis relative to control; assay type: cell-based
[10] = molecular target: T1, Cystic fibrosis transmembrane conductance regulator; test: as §4; assay type: cell-based; in short: as §5
[11] = molecular target: Cystic fibrosis transmembrane conductance regulator (Homo sapiens) (UniProt P13569); test: Activity at human wild type CFTR expressed in FRT cells at 10 uM incubated for 25 mins with forskolin by YFP-based fluorescence analysis; assay type: cell-based
Sequence of Cystic fibrosis transmembrane conductance regulator (Homo sapiens) (P13569 whole entry, looked up): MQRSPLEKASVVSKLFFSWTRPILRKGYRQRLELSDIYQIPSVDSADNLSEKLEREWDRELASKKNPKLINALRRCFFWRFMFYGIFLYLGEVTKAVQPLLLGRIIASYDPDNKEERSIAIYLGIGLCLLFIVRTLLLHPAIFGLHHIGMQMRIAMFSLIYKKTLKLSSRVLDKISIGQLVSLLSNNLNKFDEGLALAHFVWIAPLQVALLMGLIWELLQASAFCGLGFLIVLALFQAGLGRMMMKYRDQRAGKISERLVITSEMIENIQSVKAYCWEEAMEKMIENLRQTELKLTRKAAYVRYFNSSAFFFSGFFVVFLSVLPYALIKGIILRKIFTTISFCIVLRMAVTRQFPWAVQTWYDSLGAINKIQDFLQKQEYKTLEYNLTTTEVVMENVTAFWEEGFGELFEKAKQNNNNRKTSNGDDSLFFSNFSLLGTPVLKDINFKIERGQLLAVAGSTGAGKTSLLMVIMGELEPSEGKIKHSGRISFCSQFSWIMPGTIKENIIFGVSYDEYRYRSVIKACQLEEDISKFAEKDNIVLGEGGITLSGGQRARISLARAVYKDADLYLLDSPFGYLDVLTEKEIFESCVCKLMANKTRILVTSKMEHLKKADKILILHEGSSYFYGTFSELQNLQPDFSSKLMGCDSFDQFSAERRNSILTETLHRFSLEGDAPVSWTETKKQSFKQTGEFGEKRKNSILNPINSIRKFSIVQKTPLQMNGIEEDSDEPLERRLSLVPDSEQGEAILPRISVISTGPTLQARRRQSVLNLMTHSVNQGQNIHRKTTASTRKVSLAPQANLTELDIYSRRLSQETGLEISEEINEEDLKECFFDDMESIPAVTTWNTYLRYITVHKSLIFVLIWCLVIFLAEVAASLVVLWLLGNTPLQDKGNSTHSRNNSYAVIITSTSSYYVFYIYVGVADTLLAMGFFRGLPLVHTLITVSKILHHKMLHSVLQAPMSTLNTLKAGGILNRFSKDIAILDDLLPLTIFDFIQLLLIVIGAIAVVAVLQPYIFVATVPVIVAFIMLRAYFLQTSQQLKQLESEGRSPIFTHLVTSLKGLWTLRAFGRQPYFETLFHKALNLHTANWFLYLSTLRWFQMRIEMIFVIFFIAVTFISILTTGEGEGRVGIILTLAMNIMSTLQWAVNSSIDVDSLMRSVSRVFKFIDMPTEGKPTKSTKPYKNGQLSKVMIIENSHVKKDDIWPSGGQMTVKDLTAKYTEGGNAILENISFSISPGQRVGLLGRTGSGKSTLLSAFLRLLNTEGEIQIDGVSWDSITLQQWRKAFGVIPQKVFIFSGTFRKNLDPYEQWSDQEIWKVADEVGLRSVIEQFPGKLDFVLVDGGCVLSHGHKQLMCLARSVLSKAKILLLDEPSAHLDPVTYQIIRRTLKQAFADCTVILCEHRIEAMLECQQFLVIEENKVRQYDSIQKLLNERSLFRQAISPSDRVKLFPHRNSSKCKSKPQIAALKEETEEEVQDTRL
In short: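 FRT cells stably co-expressing human CFTR and halide-sensing YFP-H148Q/I152L, plated 50,000 cells/well. At assay, PBS wash, then 25 min in PBS with forskolin (20 μM). Iodide solution injected (final I⁻ 100 mM) during a 14-s fluorescence reading (ex 500, em 535 nm). The final 11 s were fitted exponentially to give initial slope dF/dt. Test compounds at 10 μM, normalized to DMSO (100%). Mean of 2 or 3 independent experiments.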

[12] = tested on: Cystic fibrosis transmembrane conductance regulator (Homo sapiens), P13569 [F508del]; test: Corrector activity at human CFTR F508 deletion mutant expressed in FRT cells at 15 uM incubated for 25 mins with forskolin by YFP-based fluorescence analysis relative to control; assay type: cell-based

Structure (SMILES): CN1CCN(CCCNc2nc(-c3ccccn3)nc3c2CN(Cc2ccccc2)CC3)CC1
- efflux ratio at 2 h, 10 µM [1]: 18.1
- Papp A→B at 2 h, 10 µM [2]: 1.8 ×10⁻⁶ cm/s
- permeability [3]: permeable
- EC50 [4]: 3100 nM
- Emax [5]: 53.4%
- remaining at 1 h (CYP3A4): 100%
- Emax [6]: inactive
- solubility at 24 h, 250 µM [7]: 180 µM (≈ 82.4 µg/mL)
- remaining at 3 h [8]: 101%

Structure (SMILES): COc1ccc(S(=O)(=O)N2CCN(C(C)c3nc(OC4CCCCC4)c4ccccc4n3)CC2)cc1 (stereo unspecified)
- Emax [9]: 41.4%
- EC50 [4]: 2200 nM
- Emax [5]: 92.9%
- remaining at 1 h (CYP3A4): 13%
- solubility at 24 h, 250 µM [7]: 1 µM (≈ 0.511 µg/mL)

Structure (SMILES): CC(=O)NC1CCN(c2nc(-c3ccccn3)nc3c2CN(Cc2ccc(Cl)cc2)CC3)CC1
- efflux ratio at 2 h, 10 µM [1]: 12.1
- Papp A→B at 2 h, 10 µM [2]: 3.1 ×10⁻⁶ cm/s
- permeability [3]: permeable
- EC50 [4]: 700 nM
- Emax [5]: 65.6%
- remaining at 1 h (CYP3A4): 25%
- EC50 [10]: 1900 nM
- Emax [6]: 61.7%
- solubility at 24 h, 250 µM [7]: 198 µM (≈ 94.4 µg/mL)
- remaining at 3 h [8]: 93.2%

Structure (SMILES): COc1ccc(Cl)cc1Nc1nc(-c2sc(NC(=O)c3ccccc3)nc2C)cs1
- Emax [9]: 100%
- EC50 [4]: 1100 nM
- Emax [5]: 114%
- remaining at 1 h (CYP3A4): 55%
- Emax [11]: 115%
- solubility ([7]; buffer, pH 7.4, 24 h, 250 µM): 1 µM (≈ 0.457 µg/mL)

Structure (SMILES): NC(=O)C1CCN(c2nc(-c3ccccn3)nc3c2CN(Cc2ccccc2)CC3)CC1
- efflux ratio at 2 h, 10 µM [1]: 52.3
- Papp A→B at 2 h, 10 µM [2]: 0.4 ×10⁻⁶ cm/s
- permeability [3]: permeable
- EC50 [4]: 1400 nM
- Emax [5]: 56.6%
- remaining at 1 h (CYP3A4): 71%
- Emax [11]: 103%
- Emax [6]: 34.4%
- solubility at 24 h, 250 µM [7]: 250 µM (≈ 107 µg/mL)
- Emax [12]: 74.6%
- remaining at 3 h [8]: 85%
